Source: ChEMBL document CHEMBL1123779, “Modifications of primaquine as antimalarials. 4. 5-Alkoxy derivatives of primaquine” (J Med Chem, 1987)

Legend:
Plasmodium cynomolgi [1] = test: Cures in Plasmodium cynomolgi infected Rhesus monkeys (Macaca mulatta) on 1 mg/kg/day after 7 days; cured 0 of 1; type: functional
Plasmodium cynomolgi [2] = test: Cures in Plasmodium cynomolgi infected Rhesus monkeys (Macaca mulatta) on 10.0 mg/kg/day after 7 days; cured 1 of 1; type: functional
Plasmodium cynomolgi [3] = test: Cures in Plasmodium cynomolgi infected Rhesus monkeys (Macaca mulatta) on 3.16 mg/kg/day after 7 days; cured 0 of 1; type: functional
Mus musculus [4] = test: Suppressive blood schizonticidal antimalarial activity evaluated in the trophozoite-induced Plasmodium berghei infection in mice (Mus musculus) at a dose 160 mg/kg given as no. of cures; type: functional
Procedure, shortened: (§1)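 Run at the Rane Laboratory with blood-induced P. berghei infections in mice, five animals per group. A cure is a mouse surviving to 60 days postinfection. Deaths before day 6 are recorded separately as toxic deaths. Activity is scored from the increase in mean survival time over untreated controls, and counts as active when treated MST is more than twice control MST.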

Mus musculus [5] = test: Suppressive blood schizonticidal antimalarial activity evaluated in the trophozoite-induced Plasmodium berghei infection in mice (Mus musculus) at a dose 20 mg/kg given as no. of cures; type: functional; procedure, shortened: as §1
Mus musculus [6] = test: Suppressive blood schizonticidal antimalarial activity evaluated in the trophozoite-induced Plasmodium berghei infection in mice (Mus musculus) at a dose 320 mg/kg given as number of cures; type: functional; procedure, shortened: as §1
Plasmodium berghei [7] = test: Blood schizonticidal activity in trophozoite-induced Plasmodium berghei infected mice (Mus musculus) at 40 mg/kg; numbers cured; type: functional; procedure, shortened: as §1
Mus musculus [8] = test: Suppressive blood schizonticidal antimalarial activity evaluated in the trophozoite-induced Plasmodium berghei infection in mice (Mus musculus) at a dose 640 mg/kg given as no. of cures; type: functional; procedure, shortened: as §1
Mus musculus [9] = test: Suppressive blood schizonticidal antimalarial activity evaluated in the trophozoite-induced Plasmodium berghei infection in mice (Mus musculus) at a dose 80 mg/kg given as no. of cures; type: functional; procedure, shortened: as §1
Mus musculus [10] = test: Suppressive blood schizonticidal antimalarial activity evaluated in the trophozoite-induced Plasmodium berghei infection in mice (Mus musculus) at a dose 10 mg/kg; type: functional
Procedure, shortened: (§2)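 Run at the Rane Laboratory in mice infected with blood-induced P. berghei, five animals per group. Activity is the increase in mean survival time over untreated infected controls. A compound counts as active when treated-group MST is more than twice the control MST. Cures are mice surviving at 60 days postinfection.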

Plasmodium cynomolgi [11] = test: Cures in Plasmodium cynomolgi infected Rhesus monkeys (Macaca mulatta) on 0.316 mg/kg/day after 7 days; cured 0 of 2; type: functional
Plasmodium cynomolgi [12] = test: Radical curative antimalarial activity against Plasmodium cynomolgi in Rhesus monkeys (Macaca mulatta) at 1 mg/kg/day over 7 days; cured 1 of 2; type: functional
Plasmodium cynomolgi [13] = test: Cures in Plasmodium cynomolgi infected Rhesus monkeys (Macaca mulatta) on 0.1 mg/kg/day after 7 days (x7); cured 0 of 2; type: functional
Mus musculus [14] = test: Suppressive blood schizonticidal antimalarial activity evaluated in the trophozoite-induced Plasmodium berghei infection in mice (Mus musculus) at a dose 160 mg/kg given as no. of toxic deaths; type: functional
Procedure, shortened: (§3)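 Rane Laboratory mouse test with blood-induced P. berghei infection, five mice per group. Toxic deaths are deaths occurring before the 6th day postinfection.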

Mus musculus [15] = test: Suppressive blood schizonticidal antimalarial activity evaluated in the trophozoite-induced Plasmodium berghei infection in mice (Mus musculus) at a dose 320 mg/kg given as no. of toxic deaths; type: functional; procedure, shortened: as §3
Plasmodium berghei [16] = test: Suppressive blood schizonticidal antimalarial activity evaluated in the trophozoite-induced Plasmodium berghei infection in mice (Mus musculus) at a dose 640 mg/kg given as number of toxic deaths; type: toxicity, organism-based; set-up: dose 640 mg/kg; settings: in vivo; procedure, shortened: as §3
Mus musculus [17] = test: Suppressive blood schizonticidal antimalarial activity evaluated in the trophozoite-induced Plasmodium berghei infection in mice (Mus musculus) at a dose 80 mg/kg given as no. of toxic deaths; type: functional; procedure, shortened: as §3
Plasmodium berghei [18] = test: Blood schizonticidal antimalarial activity in the trophozoite-induced Plasmodium berghei infection in mice (Mus musculus) at 20 mg/kg; type: functional; set-up: unit not given beside the values; procedure, shortened: as §2
Mus musculus [19] = test: Suppressive blood schizonticidal antimalarial activity evaluated in the trophozoite-induced Plasmodium berghei infection in mice (Mus musculus) at a dose 40 mg/kg; type: functional; set-up: unit not given beside the values; procedure, shortened: as §2
Plasmodium cynomolgi [20] = test: Cures in Plasmodium cynomolgi infected Rhesus monkeys (Macaca mulatta) on 0.316 mg/kg/day after 7 days; cured 2 of 3; type: functional
Plasmodium cynomolgi [21] = test: Radical curative antimalarial activity against Plasmodium cynomolgi infected Rhesus monkeys (Macaca mulatta) after 7 days at 0.1 mg/kg/day dose; cured 2 of 4; type: functional
Plasmodium cynomolgi [22] = test: Cures in Plasmodium cynomolgi infected Rhesus monkeys (Macaca mulatta) on 1 mg/kg/day after 7 days; cured 1 of 1; type: functional
Mus musculus [23] = test: Suppressive blood schizonticidal antimalarial activity evaluated in the trophozoite-induced Plasmodium berghei infection in mice (Mus musculus) at a dose 10 mg/kg given as no. of cures; type: functional; procedure, shortened: as §1
Mus musculus [24] = test: Suppressive blood schizonticidal antimalarial activity evaluated in the trophozoite-induced Plasmodium berghei infection in mice (Mus musculus) at a dose 5 mg/kg; type: functional; set-up: unit not given beside the values; procedure, shortened: as §2
Plasmodium cynomolgi [25] = test: Radical curative antimalarial activity against Plasmodium cynomolgi in Rhesus monkeys (Macaca mulatta) at 0.316 mg/kg/day over 7 days; cured 3 of 5; type: functional
Plasmodium cynomolgi [26] = test: Cures in Plasmodium cynomolgi infected Rhesus monkeys (Macaca mulatta) on 1 mg/kg/day after 7 days; cured 2 of 2; type: functional
Plasmodium cynomolgi [27] = test: Cures in Plasmodium cynomolgi infected Rhesus monkeys (Macaca mulatta) on 0.1 mg/kg/day after 7 days; cured 1 of 3; type: functional
Mus musculus [28] = test: Suppressive blood schizonticidal antimalarial activity evaluated in the trophozoite-induced Plasmodium berghei infection in mice (Mus musculus) at a dose 2.5 mg/kg given as number of cures; type: functional; procedure, shortened: as §1
Mus musculus [29] = test: Suppressive blood schizonticidal antimalarial activity evaluated in the trophozoite-induced Plasmodium berghei infection in mice (Mus musculus) at a dose 5 mg/kg given as no. of cures; type: functional; procedure, shortened: as §1
Mus musculus [30] = test: Suppressive blood schizonticidal antimalarial activity evaluated in the trophozoite-induced Plasmodium berghei infection in mice (Mus musculus) at a dose 20 mg/kg given as number of toxic deaths; type: ADME, organism-based; set-up: dose 20 mg/kg; settings: in vivo; procedure, shortened: as §3
Mus musculus [31] = test: Suppressive blood schizonticidal antimalarial activity evaluated in the trophozoite-induced Plasmodium berghei infection in mice (Mus musculus) at a dose 40 mg/kg given as number of toxic deaths; type: ADME, organism-based; set-up: dose 40 mg/kg; settings: in vivo; procedure, shortened: as §3
Plasmodium cynomolgi [32] = test: Cures in Plasmodium cynomolgi infected Rhesus monkeys (Macaca mulatta) on 0.125 mg/kg/day dose; type: functional
Plasmodium cynomolgi [33] = test: Cures in Plasmodium cynomolgi infected Rhesus monkeys (Macaca mulatta) on 0.25 mg/kg/day dose; type: functional
Plasmodium cynomolgi [34] = test: Cures in Plasmodium cynomolgi infected Rhesus monkeys (Macaca mulatta) on 0.5 mg/kg/day; type: functional
Mus musculus [35] = test: Suppressive blood schizonticidal antimalarial activity evaluated in the trophozoite-induced Plasmodium berghei infection in mice (Mus musculus) at a dose 80 mg/kg; type: functional; set-up: unit not given beside the values; procedure, shortened: as §2
Plasmodium cynomolgi [36] = test: Cures in Plasmodium cynomolgi infected Rhesus monkeys (Macaca mulatta) on 0.316 mg/kg/day after 7 days; cured 1 of 1; type: functional
Plasmodium cynomolgi [37] = test: Cures in Plasmodium cynomolgi infected Rhesus monkeys (Macaca mulatta) on 0.1 mg/kg/day after 7 days; cured 3 of 4; type: functional
Procedure, shortened: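 Radical curative test run by the SEATO Medical Research Laboratory, Bangkok, in rhesus monkeys with sporozoite-induced P. cynomolgi infection. Cures are recorded as the number cured out of the number treated.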

Work on `CCCCCCCCCCOc1c(OC)cc(NC(C)CCCN)c2nccc(C)c12` (stereo not drawn) yielded a Cures/no. of animals (Plasmodium cynomolgi [1]) of 0, a Cures/no. of animals (Plasmodium cynomolgi [2]) of 1 and a Cures/no. of animals (Plasmodium cynomolgi [3]) of 0. It also gave a Cures (Mus musculus [4]) of 4, a Cures (Mus musculus [5]) of 2 and a Cures (Mus musculus [6]) of 5. It also gave a Cures (Plasmodium berghei [7]) of 3, a Cures (Mus musculus [8]) of 4 and a Cures (Mus musculus [9]) of 4. For the same compound, the “Delta MST” value (Mus musculus [10]) was 1.8.
In the case of `COc1cc(NC(C)CCCN)c2ncc(C)cc2c1` (stereo not drawn), the Cures/no. of animals (Plasmodium cynomolgi [11]) is reported as 0, the Cures/no. of animals (Plasmodium cynomolgi [12]) is reported as 2 and the Cures/no. of animals (Plasmodium cynomolgi [13]) is reported as 0. The Toxic deaths (Mus musculus [14]) was 2, the Toxic deaths (Mus musculus [15]) was 5 and the Toxic deaths (Plasmodium berghei [16]) was 5. For the same compound, the Toxic deaths (Mus musculus [17]) was 1, the “Delta MST” value (Plasmodium berghei [18]) was 5.7 and the “Delta MST” value (Mus musculus [19]) was 7.5.
For `CCCCCCOc1c(OC)cc(NC(C)CCCN)c2nc(C)cc(C)c12` (stereo not drawn), the Cures/no. of animals (Plasmodium cynomolgi [20]) was 2, the Cures/no. of animals (Plasmodium cynomolgi [21]) was 2 and the Cures/no. of animals (Plasmodium cynomolgi [22]) was 1. The Cures (Mus musculus [23]) was 1, the Cures (Mus musculus [5]) was 2 and the Cures (Plasmodium berghei [7]) was 5. It also gave a Toxic deaths (Mus musculus [14]) of 5, a Toxic deaths (Mus musculus [15]) of 5 and a Toxic deaths (Plasmodium berghei [16]) of 5. For the same compound, the Toxic deaths (Mus musculus [17]) was 5 and the “Delta MST” value (Mus musculus [24]) was 7.3.
`COc1cc(NC(C)CCCN)c2nccc(C)c2c1OCCCCCCOCc1ccccc1` (stereo not drawn) showed a Cures/no. of animals (Plasmodium cynomolgi [25]) of 3, a Cures/no. of animals (Plasmodium cynomolgi [26]) of 2 and a Cures/no. of animals (Plasmodium cynomolgi [27]) of 1. The Cures (Mus musculus [23]) was 4, the Cures (Mus musculus [28]) was 1 and the Cures (Mus musculus [29]) was 2. It also gave a Toxic deaths (Mus musculus [30]) of 2 and a Toxic deaths (Mus musculus [31]) of 5.
Compound `COc1cc(NC(C)CCCN)c2nccc(C)c2c1OC` (stereo not drawn) has a Cures (Plasmodium cynomolgi [32]) of 11, a Cures (Plasmodium cynomolgi [33]) of 3 and a Cures (Plasmodium cynomolgi [34]) of 1. The Toxic deaths (Mus musculus [14]) was 1, the Toxic deaths (Mus musculus [15]) was 4 and the Toxic deaths (Plasmodium berghei [16]) was 5. The “Delta MST” value (Plasmodium berghei [18]) was 5.7, the “Delta MST” value (Mus musculus [19]) was 7.1 and the “Delta MST” value (Mus musculus [35]) was 8.9.
Work on `CCCCCCOc1c(OC)cc(NC(C)CCCN)c2nc(C)ccc12` (stereo not drawn) yielded a Cures/no. of animals (Plasmodium cynomolgi [36]) of 1, a Cures/no. of animals (Plasmodium cynomolgi [1]) of 0 and a Cures/no. of animals (Plasmodium cynomolgi [13]) of 0. It also gave a Cures (Mus musculus [4]) of 3, a Cures (Plasmodium berghei [7]) of 1 and a Toxic deaths (Mus musculus [15]) of 3. The Toxic deaths (Plasmodium berghei [16]) was 3, the “Delta MST” value (Plasmodium berghei [18]) was 6 and the “Delta MST” value (Mus musculus [10]) was 2.7. The “Delta MST” value (Mus musculus [35]) was 11.4.
`CCCCCOc1c(OC)cc(NC(C)CCCN)c2nccc(C)c12` (stereo not drawn) gave a Cures/no. of animals (Plasmodium cynomolgi [26]) of 2, a Cures/no. of animals (Plasmodium cynomolgi [37]) of 3 and a Cures (Mus musculus [23]) of 5. For the same compound, the Cures (Mus musculus [28]) was 2, the Cures (Mus musculus [5]) was 4 and the Cures (Plasmodium berghei [7]) was 1. The Cures (Mus musculus [29]) was 5, the Toxic deaths (Mus musculus [14]) was 4 and the Toxic deaths (Mus musculus [15]) was 5. For the same compound, the Toxic deaths (Plasmodium berghei [16]) was 5 and the Toxic deaths (Mus musculus [17]) was 2.
